# How the values were obtained:
# Format in all cases: functional
# CCRF-CEM = assay: Growth inhibition of human CCRF-CEM cells after 48 hrs by sulforhodamine B assay
# Method in brief: (§1)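 NCI 60-human-tumor-cell-line panel, with compounds tested over a 5-log dose range. Values are taken from dose-response curves as log10 molar concentrations: GI50 is 50% net growth inhibition, TGI is total growth inhibition, and LC50 is 50% net cell death.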
# SR = assay: Growth inhibition of human SR cells after 48 hrs by sulforhodamine B assay
# Method in brief: (§2)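 Run in the NCI 60-human-tumour-cell-line panel, tested over a 5-log dose range. Dose–response curves gave three values per cell line, each as a log10 molar concentration: GI50 (50% inhibition of net cell growth), TGI (total inhibition of net growth) and LC50 (50% net cell death). The mean graph midpoint is the arithmetic mean over all lines, with insensitive lines entered at the highest concentration tested.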
# MOLT-4 = assay: Growth inhibition of human MOLT4 cells after 48 hrs by sulforhodamine B assay; settings: MOLT-4, 48 h; method in brief: as §1
# A549 = assay: Growth inhibition of human A549 cells after 48 hrs by sulforhodamine B assay; settings: A549, 48 h; method in brief: as §1
# EKVX = assay: Growth inhibition of human EKVX cells after 48 hrs by sulforhodamine B assay; method in brief: as §1
# HOP-92 = assay: Growth inhibition of human HOP92 cells after 48 hrs by sulforhodamine B assay; settings: HOP-92, 48 h; method in brief: as §1
# NCI-H23 = assay: Growth inhibition of human NCI-H23 cells after 48 hrs by sulforhodamine B assay; settings: NCI-H23, 48 h; method in brief: as §1
# NCI-H460 = assay: Growth inhibition of human NCI-H460 cells after 48 hrs by sulforhodamine B assay; settings: NCI-H460, 48 h; method in brief: as §1
# COLO 205 = assay: Growth inhibition of human COLO205 cells after 48 hrs by sulforhodamine B assay; settings: COLO 205, 48 h; method in brief: as §1
# HCT-116 = assay: Growth inhibition of human HCT116 cells after 48 hrs by sulforhodamine B assay; settings: HCT-116, 48 h; method in brief: as §1
# HT-29 = assay: Growth inhibition of human HT-29 cells after 48 hrs by sulforhodamine B assay; settings: HT-29, 48 h; method in brief: as §1
# KM12 = assay: Growth inhibition of human KM12 cells after 48 hrs by sulforhodamine B assay; settings: KM12, 48 h; method in brief: as §1
# SF-295 = assay: Growth inhibition of human SF295 cells after 48 hrs by sulforhodamine B assay; settings: SF-295, 48 h; method in brief: as §1
# SF-539 = assay: Growth inhibition of human SF539 cells after 48 hrs by sulforhodamine B assay; settings: SF-539, 48 h; method in brief: as §1
# Malme-3M = assay: Growth inhibition of human MALME-3M cells after 48 hrs by sulforhodamine B assay; method in brief: as §1
# SK-MEL-2 = assay: Growth inhibition of human SK-MEL-2 cells after 48 hrs by sulforhodamine B assay; settings: SK-MEL-2, 48 h; method in brief: as §1
# SK-MEL-5 = assay: Growth inhibition of human SK-MEL-5 cells after 48 hrs by sulforhodamine B assay; settings: SK-MEL-5, 48 h; method in brief: as §1
# UACC-257 = assay: Growth inhibition of human UACC257 cells after 48 hrs by sulforhodamine B assay; settings: UACC-257, 48 h; method in brief: as §2
# OVCAR-5 = assay: Growth inhibition of human OVCAR5 cells after 48 hrs by sulforhodamine B assay; settings: OVCAR-5, 48 h; method in brief: as §1
# SK-OV-3 = assay: Growth inhibition of human SKOV3 cells after 48 hrs by sulforhodamine B assay; settings: SK-OV-3, 48 h; method in brief: as §1
# A498 = assay: Growth inhibition of human A498 cells after 48 hrs by sulforhodamine B assay; settings: A498, 48 h; method in brief: as §1
# ACHN = assay: Growth inhibition of human ACHN cells after 48 hrs by sulforhodamine B assay
# RXF 393 = assay: Growth inhibition of human RXF393 cells after 48 hrs by sulforhodamine B assay; settings: RXF 393, 48 h; method in brief: as §1
# SN12C = assay: Growth inhibition of human SN12C cells after 48 hrs by sulforhodamine B assay; method in brief: as §2
# TK-10 = assay: Growth inhibition of human TK10 cells after 48 hrs by sulforhodamine B assay; settings: TK-10, 48 h; method in brief: as §2
# DU-145 = assay: Growth inhibition of human DU145 cells after 48 hrs by sulforhodamine B assay; settings: DU-145, 48 h; method in brief: as §1
# MDA-MB-231 = assay: Growth inhibition of human MDA-MB-231 cells after 48 hrs by sulforhodamine B assay; settings: MDA-MB-231, 48 h; method in brief: as §1
# BT-549 = assay: Growth inhibition of human BT549 cells after 48 hrs by sulforhodamine B assay; settings: BT-549, 48 h; method in brief: as §1
# T47D = assay: Growth inhibition of human T47D cells after 48 hrs by sulforhodamine B assay; method in brief: as §2
# [1] = read-out: pLC50 (the source's name) (converted)
smiles,measurement,setting,value
COc1cc(CNc2nc3cc(N)cc(N)c3nc2-c2ccccc2)cc(OC)c1,GI50,CCRF-CEM,1.74 µM
same,LC50,CCRF-CEM,> 100 µM
same,TGI,CCRF-CEM; read-out: pTGI (converted),5.62 µM
same,GI50,SR,3.8 µM
same,LC50 (concentration giving 50% net cell death),SR,> 100 µM
same,TGI,SR; read-out: pTGI (converted),> 100 µM
same,GI50,MOLT-4,3.02 µM
same,LC50,MOLT-4,> 100 µM
same,TGI,MOLT-4; read-out: pTGI (converted),> 100 µM
same,GI50,A549,33.1 µM
same,LC50,A549,> 100 µM
same,TGI,A549; read-out: pTGI (converted),> 100 µM
same,GI50,EKVX,2.82 µM
same,LC50 (50% net cell kill),EKVX,> 100 µM
same,TGI,EKVX; read-out: pTGI (converted),8.91 µM
same,GI50,HOP-92,1.15 µM
same,LC50 (50% net cell death),HOP-92,9.55 µM
same,TGI,HOP-92; read-out: pTGI (converted),3.31 µM
same,GI50,NCI-H23,16.2 µM
same,LC50 (50% net cell kill concentration),NCI-H23,> 100 µM
same,TGI,NCI-H23; read-out: pTGI (converted),> 100 µM
same,GI50,NCI-H460,10.5 µM
same,LC50 (50% net cell kill),NCI-H460,> 100 µM
same,TGI,NCI-H460; read-out: pTGI (converted),> 100 µM
same,GI50,COLO 205,2.4 µM
same,LC50 (50% net cell kill),COLO 205,> 100 µM
same,TGI,COLO 205; read-out: pTGI (converted),6.03 µM
same,GI50,HCT-116,3.09 µM
same,LC50 (concentration causing 50% net cell death),HCT-116,72.4 µM
same,TGI,HCT-116; read-out: pTGI (converted),11.2 µM
same,GI50,HT-29,8.13 µM
same,LC50,HT-29,> 100 µM
same,TGI,HT-29; read-out: pTGI (converted),44.7 µM
same,GI50,KM12,4.27 µM
same,LC50 (50% net cell kill),KM12,> 100 µM
same,TGI,KM12; read-out: pTGI (converted),74.1 µM
same,GI50,SF-295,14.1 µM
same,LC50 (50% net cell kill),SF-295,87.1 µM
same,TGI,SF-295; read-out: pTGI (converted),35.5 µM
same,GI50,SF-539,5.25 µM
same,LC50,SF-539,77.6 µM
same,TGI,SF-539; read-out: pTGI (converted),21.4 µM
same,GI50,Malme-3M,4.9 µM
same,CC50,Malme-3M; [1],> 100 µM
same,TGI,Malme-3M; read-out: pTGI (converted),33.9 µM
same,GI50,SK-MEL-2,7.76 µM
same,CC50,SK-MEL-2; [1],> 100 µM
same,TGI,SK-MEL-2; read-out: pTGI (converted),40.7 µM
same,GI50,SK-MEL-5,12.9 µM
same,CC50,SK-MEL-5; [1],> 100 µM
same,TGI,SK-MEL-5; read-out: pTGI (converted),41.7 µM
same,GI50,UACC-257,25.7 µM
same,CC50,UACC-257; [1],> 100 µM
same,TGI,UACC-257; read-out: pTGI (converted),> 100 µM
same,GI50,OVCAR-5,5.89 µM
same,CC50,OVCAR-5; [1],> 100 µM
same,TGI,OVCAR-5; read-out: pTGI (converted),29.5 µM
same,GI50,SK-OV-3,15.1 µM
same,CC50,SK-OV-3; [1],> 100 µM
same,TGI,SK-OV-3; read-out: pTGI (converted),53.7 µM
same,GI50,A498,91.2 µM
same,CC50,A498; [1],> 100 µM
same,TGI,A498; read-out: pTGI (converted),> 100 µM
same,GI50,ACHN,9.33 µM
same,CC50,ACHN; [1],> 100 µM
same,TGI,ACHN; read-out: pTGI (converted),47.9 µM
same,GI50,RXF 393,6.03 µM
same,CC50,RXF 393; [1],> 100 µM
same,TGI,RXF 393; read-out: pTGI (converted),58.9 µM
same,GI50,SN12C,11.5 µM
same,CC50,SN12C; [1],> 100 µM
same,TGI,SN12C; read-out: pTGI (converted),> 100 µM
same,GI50,TK-10,24.5 µM
same,CC50,TK-10; [1],> 100 µM
same,TGI,TK-10; read-out: pTGI (converted),63.1 µM
same,GI50,DU-145,29.5 µM
same,CC50,DU-145; [1],> 100 µM
same,TGI,DU-145; read-out: pTGI (converted),> 100 µM
same,GI50,MDA-MB-231,2.09 µM
same,CC50,MDA-MB-231; [1],> 100 µM
same,TGI,MDA-MB-231; read-out: pTGI (converted),6.03 µM
same,GI50,BT-549,9.77 µM
same,CC50,BT-549; [1],> 100 µM
same,TGI,BT-549; read-out: pTGI (converted),> 100 µM
same,GI50,T47D,1.66 µM
same,CC50,T47D; [1],> 100 µM
same,TGI,T47D; read-out: pTGI (converted),4.57 µM

# — ChEMBL document CHEMBL1137710, “Synthesis and in vitro antitumor activity of new quinoxaline derivatives” (2009)
